Data from ChEMBL document CHEMBL4665843, “Automated Design of Macrocycles for Therapeutic Applications: From Small Molecules to Peptides and Proteins” (J Med Chem, 2020).
Residues, ends and D or L forms follow the SMILES beside them.

Legend:
[1] = target: Glucagon receptor (Homo sapiens, UniProt P47871); experiment: Agonist activity at human glucagon receptor expressed in HEK293 cells assessed as induction of cAMP accumulation incubated for 30 mins by HTRF assay; format: functional, cell-based
[2] = target: Glucagon-like peptide 1 receptor (Homo sapiens, UniProt P43220); experiment: Agonist activity at human GLP-1 receptor expressed in HEK293 cells assessed as induction of cAMP accumulation incubated for 30 mins by HTRF assay; format: functional, cell-based
Method in brief: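 HEK-293 cells stably expressing human receptor, grown in DMEM/10% FBS, frozen, thawed and washed in HBSS/20 mM HEPES/0.1% HSA; resuspended with 2 mM IBMX. 5000 cells/well incubated with peptide 30 min at room temperature; cAMP by HTRF kit, 1 h with reagents in lysis buffer, 665/620 nm fluorescence ratio.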

Chain of Glucagon receptor (P47871 whole entry): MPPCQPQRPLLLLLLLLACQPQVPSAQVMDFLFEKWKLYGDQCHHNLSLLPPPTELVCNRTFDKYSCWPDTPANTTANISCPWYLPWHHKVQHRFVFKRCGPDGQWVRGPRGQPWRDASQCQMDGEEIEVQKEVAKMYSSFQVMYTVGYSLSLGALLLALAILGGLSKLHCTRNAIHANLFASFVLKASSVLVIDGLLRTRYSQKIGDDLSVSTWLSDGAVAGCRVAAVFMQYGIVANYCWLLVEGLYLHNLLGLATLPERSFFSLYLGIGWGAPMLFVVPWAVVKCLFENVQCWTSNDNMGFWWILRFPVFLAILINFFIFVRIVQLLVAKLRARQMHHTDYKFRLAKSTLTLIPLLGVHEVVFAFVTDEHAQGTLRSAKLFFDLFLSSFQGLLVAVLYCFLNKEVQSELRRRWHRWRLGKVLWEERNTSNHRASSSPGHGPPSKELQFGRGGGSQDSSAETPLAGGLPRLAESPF
Chain of Glucagon-like peptide 1 receptor (P43220 whole entry): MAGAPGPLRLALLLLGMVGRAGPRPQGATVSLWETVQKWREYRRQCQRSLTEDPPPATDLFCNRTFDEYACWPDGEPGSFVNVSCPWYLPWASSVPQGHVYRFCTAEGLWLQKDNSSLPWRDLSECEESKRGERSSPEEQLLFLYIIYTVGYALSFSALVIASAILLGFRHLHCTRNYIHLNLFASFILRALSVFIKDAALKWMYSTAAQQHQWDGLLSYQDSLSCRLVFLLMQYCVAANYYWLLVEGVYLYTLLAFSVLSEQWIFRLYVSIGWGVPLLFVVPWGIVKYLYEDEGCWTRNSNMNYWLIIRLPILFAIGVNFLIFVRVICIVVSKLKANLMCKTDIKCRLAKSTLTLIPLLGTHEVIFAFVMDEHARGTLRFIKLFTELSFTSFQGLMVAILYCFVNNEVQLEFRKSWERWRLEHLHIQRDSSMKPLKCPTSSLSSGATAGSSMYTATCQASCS

Structure (SMILES)	EC50 [1] [nM]	EC50 [2] [nM]
CC[C@H](C)[C@H](NC(=O)[C@H](Cc1ccccc1)NC(=O)[C@H](CC(=O)O)NC(=O)[C@H](CCC(N)=O)NC(=O)[C@H](C)NC(=O)[C@H](CCCNC(=N)N)NC(=O)[C@H](CCCNC(=N)N)NC(=O)[C@H](CO)NC(=O)[C@H](CC(=O)O)NC(=O)[C@H](CCSC)NC(=O)[C@H](CCC(N)=O)NC(=O)[C@H](CCCCN)NC(=O)[C@H](CO)NC(=O)[C@H](CC(C)C)NC(=O)[C@H](CC(=O)O)NC(=O)[C@H](CO)NC(=O)[C@@H](NC(=O)[C@H](Cc1ccccc1)NC(=O)[C@@H](NC(=O)CNC(=O)[C@H](CCC(N)=O)NC(=O)[C@@H](CO)NC(=O)[C@@H](N)Cc1cnc[nH]1)[C@@H](C)O)[C@@H](C)O)C(=O)N[C@@H](CCC(=O)O)C(=O)N[C@@H](Cc1c[nH]c2ccccc12)C(=O)N[C@@H](CC(C)C)C(=O)N[C@@H](CCCCN)C(=O)N[C@@H](CC(N)=O)C(=O)NCC(=O)NCC(=O)N1CCC[C@H]1C(=O)N[C@@H](CO)C(=O)N[C@@H](CO)C(=O)NCC(=O)N[C@@H](C)C(=O)N1CCC[C@H]1C(=O)N1CCC[C@H]1C(=O)N1CCC[C@H]1C(=O)N[C@@H](CO)C(N)=O	0.122	0.0754
CC[C@H](C)[C@H](NC(=O)[C@H](Cc1ccccc1)NC(=O)[C@H](CC(=O)O)NC(=O)[C@H](CCC(N)=O)NC(=O)[C@H](C)NC(=O)[C@H](CCCNC(=N)N)NC(=O)[C@H](CCCNC(=N)N)NC(=O)[C@H](CO)NC(=O)[C@H](CC(=O)O)NC(=O)[C@H](CCSC)NC(=O)[C@H](CCC(N)=O)NC(=O)[C@H](CCCCN)NC(=O)[C@H](CO)NC(=O)[C@H](CC(C)C)NC(=O)[C@H](CC(=O)O)NC(=O)[C@H](CO)NC(=O)[C@@H](NC(=O)[C@H](Cc1ccccc1)NC(=O)[C@@H](NC(=O)CNC(=O)[C@H](CCC(N)=O)NC(=O)[C@@H](CO)NC(=O)[C@@H](N)Cc1cnc[nH]1)[C@@H](C)O)[C@@H](C)O)C(=O)N[C@@H](CCC(=O)O)C(=O)N[C@@H](Cc1c[nH]c2ccccc12)C(=O)N[C@@H](CC(C)C)C(=O)N[C@@H](CCCCN)C(=O)N[C@H]1CCCCNC(=O)CC[C@@H](C(=O)NCC(=O)N[C@@H](C)C(=O)N2CCC[C@H]2C(=O)N2CCC[C@H]2C(=O)N2CCC[C@H]2C(=O)N[C@@H](CO)C(N)=O)NC(=O)[C@H](CO)NC(=O)[C@@H]2CCCN2C(=O)CNC(=O)CNC1=O	0.0596	0.00813
CC[C@H](C)[C@H](NC(=O)[C@H](Cc1ccccc1)NC(=O)[C@H](CC(=O)O)NC(=O)[C@H](CCC(N)=O)NC(=O)[C@H](C)NC(=O)[C@]1(C)CCC/C=C\CCC[C@](C)(NC(=O)[C@H](CCC(N)=O)NC(=O)[C@H](CCCCN)NC(=O)[C@H](CO)NC(=O)[C@H](CC(C)C)NC(=O)[C@H](CC(=O)O)NC(=O)[C@H](CO)NC(=O)[C@@H](NC(=O)[C@H](Cc2ccccc2)NC(=O)[C@@H](NC(=O)CNC(=O)[C@H](CCC(N)=O)NC(=O)[C@@H](CO)NC(=O)[C@@H](N)Cc2cnc[nH]2)[C@@H](C)O)[C@@H](C)O)C(=O)N[C@@H](CC(=O)O)C(=O)N[C@@H](CO)C(=O)N[C@@H](CCCNC(=N)N)C(=O)N1)C(=O)N[C@@H](CCC(=O)O)C(=O)N[C@@H](Cc1c[nH]c2ccccc12)C(=O)N[C@@H](CC(C)C)C(=O)N[C@@H](CCCCN)C(=O)N[C@@H](CC(N)=O)C(=O)NCC(=O)NCC(=O)N1CCC[C@H]1C(=O)N[C@@H](CO)C(=O)N[C@@H](CO)C(=O)NCC(=O)N[C@@H](C)C(=O)N1CCC[C@H]1C(=O)N1CCC[C@H]1C(=O)N1CCC[C@H]1C(=O)N[C@@H](CO)C(N)=O	8.43	0.0012
CC[C@H](C)[C@H](NC(=O)[C@H](Cc1ccccc1)NC(=O)[C@H](CC(=O)O)NC(=O)[C@H](CCC(N)=O)NC(=O)[C@H](C)NC(=O)[C@]1(C)CCC/C=C/CCC[C@](C)(NC(=O)[C@H](CCC(N)=O)NC(=O)[C@H](CCCCN)NC(=O)[C@H](CO)NC(=O)[C@H](CC(C)C)NC(=O)[C@H](CC(=O)O)NC(=O)[C@H](CO)NC(=O)[C@@H](NC(=O)[C@H](Cc2ccccc2)NC(=O)[C@@H](NC(=O)CNC(=O)[C@H](CCC(N)=O)NC(=O)[C@H](CO)NC(=O)[C@@H](N)Cc2cnc[nH]2)[C@@H](C)O)[C@@H](C)O)C(=O)N[C@@H](CC(=O)O)C(=O)N[C@@H](CO)C(=O)N[C@@H](CCCNC(=N)N)C(=O)N1)C(=O)N[C@@H](CCC(=O)O)C(=O)N[C@@H](Cc1c[nH]c2ccccc12)C(=O)N[C@@H](CC(C)C)C(=O)N[C@@H](CCCCN)C(=O)N[C@@H](CC(N)=O)C(=O)NCC(=O)NCC(=O)N1CCC[C@H]1C(=O)N[C@@H](CO)C(=O)N[C@@H](CO)C(=O)NCC(=O)N[C@@H](C)C(=O)N1CCC[C@H]1C(=O)N1CCC[C@H]1C(=O)N1CCC[C@H]1C(=O)N[C@@H](CO)C(N)=O	0.369	0.0004
CC[C@H](C)[C@H](NC(=O)[C@H](Cc1ccccc1)NC(=O)[C@H](CC(=O)O)NC(=O)[C@@H]1CCC(=O)NCCCC[C@H](NC(=O)[C@H](CC(=O)O)NC(=O)[C@H](CCSC)NC(=O)[C@H](CCC(N)=O)NC(=O)[C@H](CCCCN)NC(=O)[C@H](CO)NC(=O)[C@H](CC(C)C)NC(=O)[C@H](CC(=O)O)NC(=O)[C@H](CO)NC(=O)[C@@H](NC(=O)[C@H](Cc2ccccc2)NC(=O)[C@@H](NC(=O)CNC(=O)[C@H](CCC(N)=O)NC(=O)[C@@H](CO)NC(=O)[C@@H](N)Cc2cnc[nH]2)[C@@H](C)O)[C@@H](C)O)C(=O)N[C@@H](CCCNC(=N)N)C(=O)N[C@@H](CCCNC(=N)N)C(=O)N[C@@H](C)C(=O)N1)C(=O)N[C@@H](CCC(=O)O)C(=O)N[C@@H](Cc1c[nH]c2ccccc12)C(=O)N[C@@H](CC(C)C)C(=O)N[C@@H](CCCCN)C(=O)N[C@@H](CC(N)=O)C(=O)NCC(=O)NCC(=O)N1CCC[C@H]1C(=O)N[C@@H](CO)C(=O)N[C@@H](CO)C(=O)NCC(=O)N[C@@H](C)C(=O)N1CCC[C@H]1C(=O)N1CCC[C@H]1C(=O)N1CCC[C@H]1C(=O)N[C@@H](CO)C(N)=O	0.0078	0.0064
CC[C@H](C)[C@@H]1NC(=O)[C@H](Cc2ccccc2)NC(=O)[C@@H](NC(=O)[C@H](CCC(N)=O)NC(=O)[C@H](C)NC(=O)[C@H](CCCNC(=N)N)NC(=O)[C@H](CCCNC(=N)N)NC(=O)[C@H](CO)NC(=O)[C@H](CC(=O)O)NC(=O)[C@H](CCSC)NC(=O)[C@H](CCC(N)=O)NC(=O)[C@H](CCCCN)NC(=O)[C@H](CO)NC(=O)[C@H](CC(C)C)NC(=O)[C@H](CC(=O)O)NC(=O)[C@H](CO)NC(=O)[C@@H](NC(=O)[C@H](Cc2ccccc2)NC(=O)[C@@H](NC(=O)CNC(=O)[C@H](CCC(N)=O)NC(=O)[C@H](CO)NC(=O)[C@@H](N)Cc2cnc[nH]2)[C@@H](C)O)[C@@H](C)O)CSCc2cc3cc(c2)CSC[C@@H](C(=O)N2CCC[C@H]2C(=O)N2CCC[C@H]2C(=O)N2CCC[C@H]2C(=O)N[C@@H](CO)C(N)=O)NC(=O)CNC(=O)[C@H](CO)NC(=O)[C@@H](CO)NC(=O)[C@@H]2CCCN2C(=O)CNC(=O)CNC(=O)[C@H](CSC3)NC(=O)[C@H](CCCCN)NC(=O)[C@H](CC(C)C)NC(=O)[C@H](Cc2c[nH]c3ccccc23)NC(=O)[C@H](CCC(=O)O)NC1=O	0.578	0.194
CC[C@H](C)[C@H](NC(=O)[C@H](Cc1ccccc1)NC(=O)[C@H](CC(=O)O)NC(=O)[C@H](CCC(N)=O)NC(=O)[C@H](C)NC(=O)[C@H](CCCNC(=N)N)NC(=O)[C@H](CCCNC(=N)N)NC(=O)[C@H](CO)NC(=O)[C@H](CC(=O)O)NC(=O)[C@@H]1CCC(=O)NCCCC[C@H](NC(=O)[C@H](CC(=O)O)NC(=O)[C@H](CO)NC(=O)[C@@H](NC(=O)[C@H](Cc2ccccc2)NC(=O)[C@@H](NC(=O)CNC(=O)[C@H](CCC(N)=O)NC(=O)[C@H](CO)NC(=O)[C@@H](N)Cc2cnc[nH]2)[C@@H](C)O)[C@@H](C)O)C(=O)N[C@@H](CO)C(=O)N[C@@H](CCCCN)C(=O)N[C@@H](CCC(N)=O)C(=O)N1)C(=O)N[C@@H](CCC(=O)O)C(=O)N[C@@H](Cc1c[nH]c2ccccc12)C(=O)N[C@@H](CC(C)C)C(=O)N[C@@H](CCCCN)C(=O)N[C@@H](CC(N)=O)C(=O)NCC(=O)NCC(=O)N1CCC[C@H]1C(=O)N[C@@H](CO)C(=O)N[C@@H](CO)C(=O)NCC(=O)N[C@@H](C)C(=O)N1CCC[C@H]1C(=O)N1CCC[C@H]1C(=O)N1CCC[C@H]1C(=O)N[C@@H](CO)C(N)=O (HELM PEPTIDE1{H.S.Q.G.T.F.T.S.D.K.S.K.Q.E.D.S.R.R.A.Q.D.F.I.E.W.L.K.N.G.G.P.S.S.G.A.P.P.P.S.[am]}$PEPTIDE1,PEPTIDE1,10:R3-14:R3$$$V2.0)		0.0475
CC[C@H](C)[C@@H]1NC(=O)[C@H](Cc2ccccc2)NC(=O)[C@@H](NC(=O)[C@H](CCC(N)=O)NC(=O)[C@H](C)NC(=O)[C@H](CCCNC(=N)N)NC(=O)[C@H](CCCNC(=N)N)NC(=O)[C@H](CO)NC(=O)[C@H](CC(=O)O)NC(=O)[C@H](CCSC)NC(=O)[C@H](CCC(N)=O)NC(=O)[C@H](CCCCN)NC(=O)[C@H](CO)NC(=O)[C@H](CC(C)C)NC(=O)[C@H](CC(=O)O)NC(=O)[C@H](CO)NC(=O)[C@@H](NC(=O)[C@H](Cc2ccccc2)NC(=O)[C@@H](NC(=O)CNC(=O)[C@H](CCC(N)=O)NC(=O)[C@H](CO)NC(=O)[C@@H](N)Cc2cnc[nH]2)[C@@H](C)O)[C@@H](C)O)CSCc2cccc(c2)CSC[C@@H](C(=O)N2CCC[C@H]2C(=O)N2CCC[C@H]2C(=O)N2CCC[C@H]2C(=O)N[C@@H](CO)C(N)=O)NC(=O)CNC(=O)[C@H](CO)NC(=O)[C@H](CO)NC(=O)[C@@H]2CCCN2C(=O)CNC(=O)CNC(=O)[C@H](CC(N)=O)NC(=O)[C@H](CCCCN)NC(=O)[C@H](CC(C)C)NC(=O)[C@H](Cc2c[nH]c3ccccc23)NC(=O)[C@H](CCC(=O)O)NC1=O (HELM PEPTIDE1{H.S.Q.G.T.F.T.S.D.L.S.K.Q.M.D.S.R.R.A.Q.C.F.I.E.W.L.K.N.G.G.P.S.S.G.C.P.P.P.S.[am]}|CHEM1{[c1cc(C[*:1])cc(C[*:2])c1]}$PEPTIDE1,CHEM1,21:R3-1:R1|PEPTIDE1,CHEM1,35:R3-1:R2$$$V2.0)		0.0249
